From ChEMBL document CHEMBL1124808, “The synthesis and antiallergy activity of 1-(aryloxy)-4-(4-arylpiperazinyl)-2-butanol derivatives” (1990)

What was measured:
Type in all cases: functional
[1] = system: Rattus norvegicus; assay: Percent change in volume of foot edema of test compound to that of positive control was determined at a dose of 31.6 mg/kg in rat; -26/-81
[2] = system: Rattus norvegicus; assay: Percent change in volume of foot edema of test compound to that of positive control was determined at a dose of 31.6 mg/kg in rat
[3] = system: Rattus norvegicus; assay: Percent change in volume of foot edema of test compound to that of positive control was determined at a dose of 10 mg/kg in rat
[4] = species: Cavia porcellus; assay: Dose that protects 50% of guinea pig from collapse was determined in guinea pig anaphylaxis assay; details: read-out: PD50
Method in brief: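 Guinea pigs dosed by gavage (10 mL/kg) with compound in 0.5% Tween 80/water; reference theophylline 100 mg/kg po. At 1–24 h, exposed in chamber to aerosolized 1% (w/v) egg albumin at 10 L air/min for up to 5 min; protected if no collapse within 5 min. PD50 by Litchfield and Wilcoxon.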

[5] = system: Rattus norvegicus; assay: Percent change in volume of foot edema of test compound to that of positive control was determined at a dose of 3.16 mg/kg in rat; -52/-79
[6] = system: Rattus norvegicus; assay: Percent change in volume of foot edema of test compound to that of positive control was determined at a dose of 10 mg/kg in rat; -67/-72
[7] = system: Rattus norvegicus; assay: Percent change in volume of foot edema of test compound to that of positive control was determined at a dose of 31.6 mg/kg in rat; -90/-79
[8] = system: Rattus norvegicus; assay: Percent change in volume of foot edema of test compound to that of positive control was determined at a dose of 31.6 mg/kg in rat; -91/-83
[9] = system: Rattus norvegicus; assay: Percent change in volume of foot edema of test compound to that of positive control was determined at a dose of 10 mg/kg in rat; -70/-88
[10] = system: Rattus norvegicus; assay: Oral Antiallergic activity in the passive foot anaphylaxis (PFA) assay of various amines at the dose of 3.16 mg/kg; -42/-78
[11] = system: Rattus norvegicus; assay: Percent change in volume of foot edema of test compound to that of positive control was determined at a dose of 10 mg/kg in rat; -72/-83
[12] = system: Rattus norvegicus; assay: Percent change in volume of foot edema of test compound to that of positive control was determined at a dose of 3.16 mg/kg in rat; -32/-93
[13] = system: Rattus norvegicus; assay: Percent change in volume of foot edema of test compound to that of positive control was determined at a dose of 31.6 mg/kg in rat; -88/-83
[14] = system: Rattus norvegicus; assay: Percent change in volume of foot edema of test compound to that of positive control was determined at a dose of 31.6 mg/kg in rat; -24/-58
[15] = system: Rattus norvegicus; assay: Percent change in volume of foot edema of test compound to that of positive control was determined at a dose of 10 mg/kg in rat; -39/-78
[16] = system: Rattus norvegicus; assay: Percent change in volume of foot edema of test compound to that of positive control was determined at a dose of 31.6 mg/kg in rat; -70/-84
[17] = system: Rattus norvegicus; assay: Percent change in volume of foot edema of test compound to that of positive control was determined at a dose of 31.6 mg/kg in rat; […]/-78
[18] = system: Rattus norvegicus; assay: Percent change in volume of foot edema of test compound to that of positive control was determined at a dose of 3.16 mg/kg in rat; +22/-62
[19] = system: Rattus norvegicus; assay: Percent change in volume of foot edema of test compound to that of positive control was determined at a dose of 10 mg/kg in rat; -50/-62
[20] = system: Rattus norvegicus; assay: Percent change in volume of foot edema of test compound to that of positive control was determined at a dose of 31.6 mg/kg in rat; -49/-44
[21] = system: Rattus norvegicus; assay: Percent change in volume of foot edema of test compound to that of positive control was determined at a dose of 10 mg/kg in rat; -25/-44
[22] = system: Rattus norvegicus; assay: Percent change in volume of foot edema of test compound to that of positive control was determined at a dose of 10 mg/kg in rat; -48/-68
[23] = system: Rattus norvegicus; assay: Percent change in volume of foot edema of test compound to that of positive control was determined at a dose of 3.16 mg/kg in rat; -13/-68
[24] = system: Rattus norvegicus; assay: Percent change in volume of foot edema of test compound to that of positive control was determined at a dose of 31.6 mg/kg in rat; -78/-78
[25] = system: Rattus norvegicus; assay: Percent change in volume of foot edema of test compound to that of positive control was determined at a dose of 10 mg/kg in rat; -5/-59
[26] = system: Rattus norvegicus; assay: Percent change in volume of foot edema of test compound to that of positive control was determined at a dose of 31.6 mg/kg in rat; -54/-67
[27] = system: Rattus norvegicus; assay: Percent change in volume of foot edema of test compound to that of positive control was determined at a dose of 10 mg/kg in rat; -41/-59
[28] = system: Rattus norvegicus; assay: Percent change in volume of foot edema of test compound to that of positive control was determined at a dose of 31.6 mg/kg in rat; -74/-67
[29] = system: Rattus norvegicus; assay: Percent change in volume of foot edema of test compound to that of positive control was determined at a dose of 31.6 mg/kg in rat; -29/-47
[30] = system: Rattus norvegicus; assay: Percent change in volume of foot edema of test compound to that of positive control was determined at a dose of 31.6 mg/kg in rat; -73/-65
[31] = system: Rattus norvegicus; assay: Percent change in volume of foot edema of test compound to that of positive control was determined at a dose of 10 mg/kg in rat; -43/-81

O=C(O)C(=O)O.OC(CCN1CCCCC1)COc1ccccc1 (centres undefined)
PFA [1]: -26

Cl.Cl.O=[N+]([O-])c1ccc(OCC(O)CCN2CCN(c3ccccc3)CC2)cc1 (centres undefined)
PFA [2]: -92 | PFA [3]: -28

Cl.Cl.OC(CCN1CCN(c2ccccn2)CC1)COc1ccc(F)cc1 (centres undefined)
ED50 [4]: 13.9 mg/kg | PFA [5]: -52 | PFA [6]: -67 | PFA [7]: -90

COc1ccc(N2CCN(CCC(O)COc3ccc(F)cc3)CC2)cc1.Cl (centres undefined)
PFA [8]: -91 | ED50 [4]: > 178 mg/kg | PFA [9]: -70 | PFA [10]: -42

Cl.OC(CCN1CCN(c2ccc(F)cc2)CC1)COc1ccc(F)cc1 (centres undefined)
ED50 [4]: 3.06 mg/kg | PFA [11]: -72 | PFA [12]: -32 | PFA [13]: -88

CN1CCN(CCC(O)COc2ccccc2)CC1.O=C(O)/C=C\C(=O)O (centres undefined)
PFA [14]: -24

O=C(O)/C=C\C(=O)O.O=C(O)/C=C\C(=O)O.OC(CCN1CCN(c2ccccn2)CC1)COc1ccccc1 (centres undefined)
PFA [15]: -39 | PFA [16]: -70

Cc1cc(Cl)ccc1OCC(O)CCN1CCN(c2ccccc2)CC1.Cl.Cl (centres undefined)
PFA [17]: -69 | PFA [18]: 22 | PFA [19]: -50

Cl.Cl.OC(CCN1CCN(c2ccccc2)CC1)COc1ccc(Cl)c(Cl)c1 (centres undefined)
PFA [20]: -49 | PFA [21]: -25

Cl.Cl.OC(CCN1CCN(c2ccccn2)CC1)COc1ccc(Cl)cc1 (centres undefined)
ED50 [4]: 10.2 mg/kg | PFA [22]: -48 | PFA [23]: -13 | PFA [24]: -78

Cl.Cl.OC(CCN1CCN(c2ccc(Cl)cc2)CC1)COc1ccc(Cl)cc1 (centres undefined)
PFA [25]: -5 | PFA [26]: -54

Cc1cc(OCC(O)CCN2CCN(c3ccc(F)cc3)CC2)ccc1Cl.Cl.Cl (centres undefined)
PFA [27]: -41 | PFA [28]: -74

OC(CCN1CCC(c2ccccc2)CC1)COc1ccccc1 (centres undefined)
PFA [29]: -29

OC(CCN1CCN(c2ccccc2)CC1)COc1ccc(F)cc1 (centres undefined)
PFA [30]: -73 | PFA [31]: -43
